Results reported in ChEMBL document CHEMBL1154645, “Aza-peptidyl Michael acceptor and epoxide inhibitors--potent and selective inhibitors of Schistosoma mansoni and Ixodes ricinus legumains (asparaginyl endopeptidases)” (J Med Chem, 2009).

Columns and labels:
[1] = Inhibition of Schistosoma mansoni asparaginyl endopeptidase
Summary of the method: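 Recombinant S. mansoni legumain zymogen expressed in Pichia pastoris and activated before use. Assay buffer was 0.1 M citrate-phosphate with 4 mM DTT at pH 6.8, with under 1% DMSO. The substrate was Cbz-Ala-Ala-[…]-AMC at a final 10 μM, and activity was read as AMC release.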

Legumain-like protease = biological target: T1, Legumain-like protease (Ixodes ricinus, UniProt Q6PRC7); assay: Inhibition of Ixodes ricinus asparaginyl endopeptidases
T1 sequence (Q6PRC7 whole entry): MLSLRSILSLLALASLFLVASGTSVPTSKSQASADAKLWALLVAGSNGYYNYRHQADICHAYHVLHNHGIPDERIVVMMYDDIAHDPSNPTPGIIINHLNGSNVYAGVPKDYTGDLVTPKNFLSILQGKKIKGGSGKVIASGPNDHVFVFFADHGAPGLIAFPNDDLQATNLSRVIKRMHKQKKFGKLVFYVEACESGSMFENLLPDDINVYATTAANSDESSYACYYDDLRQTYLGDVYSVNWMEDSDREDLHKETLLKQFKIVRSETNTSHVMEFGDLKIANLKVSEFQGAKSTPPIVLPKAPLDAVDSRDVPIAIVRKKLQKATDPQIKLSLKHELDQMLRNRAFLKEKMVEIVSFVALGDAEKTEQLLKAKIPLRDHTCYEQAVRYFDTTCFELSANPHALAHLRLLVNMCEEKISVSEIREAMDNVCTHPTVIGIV
Summary of the method: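 Recombinant I. ricinus legumain zymogen expressed in Pichia pastoris, then activated. Substrate: Cbz-Ala-Ala-[…]-AMC at 10 μM final, with fluorogenic AMC release as the read-out.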

SMILES	IC50 ([1]; read-out: IC50) [nM]	IC50 (Legumain-like protease; read-out: IC50) [nM]	IC50 [1]	IC50 (Legumain-like protease)
C[C@H](NC(=O)[C@@H](C)NC(=O)N1CCCCC1)C(=O)NN(CC(N)=O)C(=O)/C=C/C(=O)NCCc1ccccc1	750	400	–	–
C[C@H](NC(=O)[C@@H](C)NC(=O)N1CCNCC1)C(=O)NN(CC(N)=O)C(=O)/C=C/C(=O)OCc1ccccc1	250	13	–	–
C[C@H](NC(=O)[C@H](C)NC(=O)N1CCOCC1)C(=O)NN(CC(N)=O)C(=O)OCc1ccccc1	–	–	Not Active	Not Active
C[C@H](NC(=O)N1CCOCC1)C(=O)NN(CC(N)=O)C(=O)/C=C/C(=O)NCc1ccco1	–	–	Not Active	Not Active
C=C/C=C(\C)CNC(=O)N(CC(N)=O)NC(=O)[C@H](C)NC(=O)N1CCN(C(=O)OCc2ccccc2)CC1	–	–	Not Active	Not Active
C[C@H](NC(=O)[C@@H](C)NC(=O)N1CCNCC1)C(=O)NN(CC(N)=O)C(=O)/C=C/C(=O)N(C)Cc1cccc2ccccc12	40	3.8	–	–
C[C@H](NC(=O)[C@@H](C)NC(=O)N1CCNCC1)C(=O)NN(CC(N)=O)C(=O)/C=C/C(=O)N(Cc1ccccc1)Cc1ccccc1	90	31	–	–
C[C@H](NC(=O)[C@H](C)NC(=O)N1CCCCC1)C(=O)NN(CC(N)=O)C(=O)/C=C/C(=O)N(Cc1ccccc1)Cc1ccccc1	80	17	–	–
C[C@H](NC(=O)[C@@H](C)NC(=O)N1CCN(C(=O)OC(C)(C)C)CC1)C(=O)NN(CC(N)=O)C(=O)/C=C/C(=O)OCc1ccccc1	45	7.5	–	–
C[C@H](NC(=O)[C@@H](C)NC(=O)N1CCN(C(=O)OC(C)(C)C)CC1)C(=O)NN(CC(N)=O)C(=O)/C=C/C(=O)N(C)Cc1cccc2ccccc12	58	20	–	–
CCOC(=O)/C=C/C(=O)N(CC(N)=O)NC(=O)[C@H](C)NC(=O)[C@@H](C)NC(=O)N1CCN(C(=O)OCc2ccccc2)CC1	–	0.14	–	–
CC(C)[C@H](NC(=O)[C@@H](C)NC(=O)OCc1ccccc1)C(=O)NN(CC(N)=O)C(=O)/C=C/C(=O)NCc1cccc2ccccc12	1050	350	–	–
CCOC(=O)/C=C/C(=O)N(CC(N)=O)NC(=O)[C@@H](NC(=O)[C@@H](C)NC(=O)OCc1ccccc1)C(C)C	100	65	–	–
C[C@H](NC(=O)N1CCN(C(=O)OCc2ccccc2)CC1)C(=O)NN(CC(N)=O)C(=O)/C=C/C(=O)N1CCc2ccccc2C1	750	800	–	–
C[C@H](NC(=O)[C@@H](C)NC(=O)N1CCOCC1)C(=O)NN(CC(N)=O)C(=O)/C=C/C(=O)N(Cc1cccc2ccccc12)Cc1cccc2ccccc12	45	3.3	–	–
C[C@H](NC(=O)N1CCN(C(=O)OCc2ccccc2)CC1)C(=O)NN(CC(N)=O)C(=O)/C=C/C(=O)N1CCCc2ccccc21	750	850	–	–
C[C@H](NC(=O)N1CCOCC1)C(=O)NN(CC(N)=O)C(=O)/C=C/C(=O)NC1CC1	–	–	Not Active	Not Active
C[C@H](NC(=O)N1CCOCC1)C(=O)NN(CC(N)=O)C(=O)Nc1cccc2ccccc12	–	–	Not Active	Not Active
C[C@H](NC(=O)N1CCOCC1)C(=O)NN(CC(N)=O)C(=O)/C=C/C(=O)N1CCc2ccccc2C1	750	600	–	–
CCOC(=O)/C=C/C(=O)N(CC(N)=O)NC(=O)[C@H](C)NC(=O)[C@@H](C)NC(=O)N1CCCCC1	80	15	–	–
C[C@H](NC(=O)N1CCOCC1)C(=O)NN(CC(N)=O)C(=O)CCc1ccccc1	–	–	Not Active	Not Active
C[C@H](NC(=O)[C@@H](C)NC(=O)N1CCN(C(=O)OC(C)(C)C)CC1)C(=O)NN(CC(N)=O)C(=O)/C=C/C(=O)N(Cc1ccccc1)Cc1ccccc1	45	30	–	–
CCOC(=O)/C=C/C(=O)N(CC(N)=O)NC(=O)OC(C)(C)C	> 2000	750	–	–
CCOC(=O)/C=C/C(=O)N(CC(N)=O)NC(=O)[C@H](C)NC(=O)[C@@H](C)NC(=O)N1CCN(C(=O)OC(C)(C)C)CC1	80	8.5	–	–
CC(C)(C)OC(=O)NN(CC(N)=O)C(=O)/C=C/C(=O)NCC1CCCCC1	–	–	Not Active	Not Active

SMILES	IC50 ([1]; read-out: IC50) [nM]	IC50 (Legumain-like protease; read-out: IC50) [nM]	IC50 [1]	IC50 (Legumain-like protease)
C[C@H](NC(=O)N1CCOCC1)C(=O)NN(CC(N)=O)C(=O)/C=C/C(=O)NCCCc1ccccc1	> 2000	–	–	Not Active
CC(C)(C)OC(=O)NN(CC(N)=O)C(=O)/C=C/C(=O)NCCCc1ccccc1	–	–	Not Active	Not Active
CCOC(=O)/C=C/C(=O)N(CC(N)=O)NC(=O)[C@@H](NC(=O)[C@@H](C)NC(=O)OCc1ccccc1)[C@@H](C)CC	280	0.52	–	–
C[C@H](NC(=O)N1CCCCC1)C(=O)NN(CC(N)=O)C(=O)Nc1ccccc1Oc1ccccc1	–	–	Not Active	Not Active
C[C@H](NC(=O)[C@@H](C)NC(=O)N1CCOCC1)C(=O)NN(CC(N)=O)C(=O)/C=C/C(=O)N1CCc2ccccc2C1	103	65	–	–
C[C@H](NC(=O)N1CCCCC1)C(=O)NN(CC(N)=O)C(=O)/C=C/C(=O)N1CCc2ccccc2C1	600	150	–	–
CCOC(=O)/C=C/C(=O)N(CC(N)=O)NC(=O)[C@H](C)NC(=O)[C@@H](C)NC(=O)N1CCNCC1	300	8.5	–	–
CCOC(=O)/C=C/C(=O)N(CC(N)=O)NC(=O)[C@H](C)NC(=O)[C@@H](C)NC(=O)N1CCOCC1	101	0.23	–	–
C[C@H](NC(=O)[C@@H](C)NC(=O)N1CCN(C(=O)OCc2ccccc2)CC1)C(=O)NN(CC(N)=O)C(=O)/C=C/C(=O)N(C)Cc1cccc2ccccc12	70	0.35	–	–
C[C@H](NC(=O)[C@@H](C)NC(=O)N1CCN(C(=O)OCc2ccccc2)CC1)C(=O)NN(CC(N)=O)C(=O)/C=C/C(=O)N(Cc1cccc2ccccc12)Cc1cccc2ccccc12	50	0.37	–	–
CC(C)[C@H](NC(=O)[C@@H](C)NC(=O)OCc1ccccc1)C(=O)NN(CC(N)=O)C(=O)/C=C/C(=O)N1CCCc2ccccc21	138	13	–	–
COc1ccc(CNC(=O)/C=C/C(=O)N(CC(N)=O)NC(=O)[C@H](C)NC(=O)N2CCOCC2)cc1OC	> 2000	> 2000	–	–
C[C@H](NC(=O)[C@@H](C)NC(=O)N1CCN(C(=O)OC(C)(C)C)CC1)C(=O)NN(CC(N)=O)C(=O)/C=C/C(=O)N(Cc1cccc2ccccc12)Cc1cccc2ccccc12	68	5	–	–
C[C@H](NC(=O)[C@@H](C)NC(=O)N1CCOCC1)C(=O)NN(CC(N)=O)C(=O)[C@H]1O[C@H]1C(=O)N(Cc1ccccc1)Cc1ccccc1	–	–	Not Active	Not Active
CC(C)(C)OC(=O)NN(CC(N)=O)C(=O)/C=C/C(=O)NCc1ccccc1	–	–	Not Active	Not Active
C[C@H](NC(=O)[C@H](C)NC(=O)N1CCCCC1)C(=O)NN(CC(N)=O)C(=O)/C=C/C(=O)N(Cc1cccc2ccccc12)Cc1cccc2ccccc12 (relative stereo)	57	8	–	–
C[C@H](NC(=O)[C@@H](C)NC(=O)N1CCNCC1)C(=O)NN(CC(N)=O)C(=O)/C=C/C(=O)N(Cc1cccc2ccccc12)Cc1cccc2ccccc12 (relative stereo)	70	2.6	–	–
CC(NC(=O)N1CCCCC1)C(=O)N[C@@H](C)C(=O)NN(CC(N)=O)C(=O)[C@H]1O[C@@H]1C(=O)N(Cc1ccccc1)Cc1ccccc1 (single isomer, unassigned)	72	12	–	–
CC(NC(=O)N1CCCCC1)C(=O)N[C@@H](C)C(=O)NN(CC(N)=O)C(=O)[C@H]1O[C@@H]1C(=O)NCc1cccc2ccccc12 (single isomer, unassigned)	160	8.5	–	–
CC(NC(=O)N1CCN(C(=O)OC(C)(C)C)CC1)C(=O)N[C@@H](C)C(=O)NN(CC(N)=O)C(=O)[C@H]1O[C@@H]1C(=O)N(Cc1ccccc1)Cc1ccccc1 (single isomer, unassigned)	80	270	–	–
CCOC(=O)[C@H]1O[C@@H]1C(=O)N(CC(N)=O)NC(=O)[C@H](C)NC(=O)C(C)NC(=O)N1CCCCC1 (single isomer, unassigned)	220	30	–	–
CC(NC(=O)N1CCOCC1)C(=O)N[C@@H](C)C(=O)NN(CC(N)=O)C(=O)[C@H]1O[C@@H]1C(=O)NCc1cccc2ccccc12 (single isomer, unassigned)	60	6	–	–
CC(NC(=O)N1CCOCC1)C(=O)N[C@@H](C)C(=O)NN(CC(N)=O)C(=O)[C@H]1O[C@@H]1C(=O)N(Cc1ccccc1)Cc1ccccc1 (single isomer, unassigned)	90	1.7	–	–
CC(NC(=O)N1CCNCC1)C(=O)N[C@@H](C)C(=O)NN(CC(N)=O)C(=O)[C@H]1O[C@@H]1C(=O)N(Cc1ccccc1)Cc1ccccc1 (single isomer, unassigned)	150	11	–	–
